Laboratory results reported in ChEMBL document CHEMBL5653631, “A Potent and Selective ULK1 Inhibitor Suppresses Autophagy and Sensitizes Cancer Cells to Nutrient Stress” (iScience, 2018).

Key:
[1] = target: Aurora kinase B (Homo sapiens) (UniProt Q96GD4); test: Inhibition of human recombinant AurB at 40 nM related to control ULK1
Summary of the method: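 Radiometric activity assays in a panel of 327 human recombinant kinases, each run in duplicate at one inhibitor concentration. Activity remaining is expressed as percent of vehicle control, and percent inhibition is calculated as 100% minus percent activity remaining.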

[2] = target: Calcium/calmodulin-dependent protein kinase type 1G (Homo sapiens) (UniProt Q96NX5); test: Inhibition of human recombinant CaMK1g at 40 nM related to control ULK1
Sequence of Calcium/calmodulin-dependent protein kinase type 1G (Homo sapiens) (Q96NX5 whole entry): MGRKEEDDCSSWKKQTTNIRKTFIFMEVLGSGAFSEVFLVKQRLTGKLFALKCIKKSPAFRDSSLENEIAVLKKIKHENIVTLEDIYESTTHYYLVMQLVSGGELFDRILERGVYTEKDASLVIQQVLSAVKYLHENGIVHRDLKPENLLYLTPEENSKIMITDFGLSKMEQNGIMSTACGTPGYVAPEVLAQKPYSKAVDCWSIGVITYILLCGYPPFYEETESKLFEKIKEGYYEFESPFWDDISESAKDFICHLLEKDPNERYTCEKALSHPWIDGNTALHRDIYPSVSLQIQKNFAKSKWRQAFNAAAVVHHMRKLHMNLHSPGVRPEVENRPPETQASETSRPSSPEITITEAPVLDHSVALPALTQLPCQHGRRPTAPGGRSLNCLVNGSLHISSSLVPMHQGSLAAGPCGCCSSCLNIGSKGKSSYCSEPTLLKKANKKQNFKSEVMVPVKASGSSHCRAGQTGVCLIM

[3] = target: T1, Serine/threonine-protein kinase Nek1 (Homo sapiens) (UniProt Q96PY6); test: Inhibition of human recombinant NEK1 at 40 nM related to control ULK1
T1 sequence (whole entry): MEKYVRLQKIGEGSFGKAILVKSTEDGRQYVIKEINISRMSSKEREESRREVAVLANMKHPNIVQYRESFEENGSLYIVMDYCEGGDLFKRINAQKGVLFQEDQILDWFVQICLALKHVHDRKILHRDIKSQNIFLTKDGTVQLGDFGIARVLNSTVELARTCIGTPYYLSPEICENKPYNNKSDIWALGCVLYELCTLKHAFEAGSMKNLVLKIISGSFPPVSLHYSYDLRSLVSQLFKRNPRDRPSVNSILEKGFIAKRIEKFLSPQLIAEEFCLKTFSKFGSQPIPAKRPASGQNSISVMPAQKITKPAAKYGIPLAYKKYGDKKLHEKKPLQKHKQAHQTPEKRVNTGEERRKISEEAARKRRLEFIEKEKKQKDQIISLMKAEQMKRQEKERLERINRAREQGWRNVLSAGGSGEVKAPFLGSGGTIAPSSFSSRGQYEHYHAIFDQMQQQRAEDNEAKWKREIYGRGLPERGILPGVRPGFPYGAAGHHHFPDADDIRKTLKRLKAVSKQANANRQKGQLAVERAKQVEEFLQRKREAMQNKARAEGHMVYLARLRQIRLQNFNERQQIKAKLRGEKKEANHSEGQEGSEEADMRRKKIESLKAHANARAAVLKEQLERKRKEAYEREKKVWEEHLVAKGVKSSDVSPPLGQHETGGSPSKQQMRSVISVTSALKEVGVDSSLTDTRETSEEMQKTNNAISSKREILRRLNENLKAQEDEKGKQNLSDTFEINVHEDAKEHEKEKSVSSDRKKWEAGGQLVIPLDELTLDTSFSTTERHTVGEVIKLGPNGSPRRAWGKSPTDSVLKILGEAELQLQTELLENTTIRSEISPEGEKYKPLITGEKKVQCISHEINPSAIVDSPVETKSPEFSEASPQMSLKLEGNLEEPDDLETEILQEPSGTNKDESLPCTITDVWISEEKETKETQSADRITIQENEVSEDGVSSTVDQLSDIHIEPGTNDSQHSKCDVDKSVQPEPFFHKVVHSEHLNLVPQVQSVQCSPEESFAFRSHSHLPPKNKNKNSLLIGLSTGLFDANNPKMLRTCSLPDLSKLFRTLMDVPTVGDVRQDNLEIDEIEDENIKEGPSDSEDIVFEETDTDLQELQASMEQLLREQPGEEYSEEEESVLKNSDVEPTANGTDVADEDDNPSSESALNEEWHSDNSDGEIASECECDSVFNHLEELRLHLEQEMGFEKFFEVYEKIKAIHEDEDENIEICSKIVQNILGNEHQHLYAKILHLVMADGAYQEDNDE

[4] = target: T2, Tribbles homolog 2 (Homo sapiens) (UniProt Q92519); test: Inhibition of human recombinant Trb2 at 500 nM in presence of ATP by radiometric assay relative to control
T2 sequence (whole entry): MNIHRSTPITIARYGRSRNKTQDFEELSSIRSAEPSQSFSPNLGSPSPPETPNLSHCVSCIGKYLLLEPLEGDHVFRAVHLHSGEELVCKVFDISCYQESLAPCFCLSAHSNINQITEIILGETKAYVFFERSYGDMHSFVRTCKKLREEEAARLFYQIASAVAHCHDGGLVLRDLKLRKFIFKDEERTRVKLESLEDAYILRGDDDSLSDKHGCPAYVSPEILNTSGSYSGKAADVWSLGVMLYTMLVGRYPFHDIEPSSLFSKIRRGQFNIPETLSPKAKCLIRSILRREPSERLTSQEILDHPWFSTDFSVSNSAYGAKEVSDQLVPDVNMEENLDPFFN

[5] = target: T3, Serine/threonine-protein kinase DCLK3 (Homo sapiens) (UniProt Q9C098); test: Inhibition of human recombinant DCAMKL3 at 15 nM in presence of ATP by radiometric assay relative to control
T3 sequence (whole entry): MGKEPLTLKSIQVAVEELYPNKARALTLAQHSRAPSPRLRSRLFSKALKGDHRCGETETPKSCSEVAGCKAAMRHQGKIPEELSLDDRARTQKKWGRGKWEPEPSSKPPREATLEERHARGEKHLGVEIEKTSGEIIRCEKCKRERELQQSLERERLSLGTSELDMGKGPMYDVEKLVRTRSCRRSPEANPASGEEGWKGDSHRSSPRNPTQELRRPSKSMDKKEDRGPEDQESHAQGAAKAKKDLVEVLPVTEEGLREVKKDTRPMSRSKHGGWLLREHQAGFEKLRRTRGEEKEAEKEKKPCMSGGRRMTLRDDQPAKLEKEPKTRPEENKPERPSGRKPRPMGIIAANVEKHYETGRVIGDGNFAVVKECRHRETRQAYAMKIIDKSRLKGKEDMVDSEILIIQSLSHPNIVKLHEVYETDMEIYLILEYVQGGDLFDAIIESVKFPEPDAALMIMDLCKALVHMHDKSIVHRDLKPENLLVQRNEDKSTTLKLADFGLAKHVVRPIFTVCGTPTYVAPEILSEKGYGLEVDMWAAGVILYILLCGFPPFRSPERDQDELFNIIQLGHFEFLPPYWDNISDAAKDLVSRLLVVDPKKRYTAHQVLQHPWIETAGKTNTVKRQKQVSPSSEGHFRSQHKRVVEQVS

Sequence of Aurora kinase B (Homo sapiens) (Q96GD4 whole entry): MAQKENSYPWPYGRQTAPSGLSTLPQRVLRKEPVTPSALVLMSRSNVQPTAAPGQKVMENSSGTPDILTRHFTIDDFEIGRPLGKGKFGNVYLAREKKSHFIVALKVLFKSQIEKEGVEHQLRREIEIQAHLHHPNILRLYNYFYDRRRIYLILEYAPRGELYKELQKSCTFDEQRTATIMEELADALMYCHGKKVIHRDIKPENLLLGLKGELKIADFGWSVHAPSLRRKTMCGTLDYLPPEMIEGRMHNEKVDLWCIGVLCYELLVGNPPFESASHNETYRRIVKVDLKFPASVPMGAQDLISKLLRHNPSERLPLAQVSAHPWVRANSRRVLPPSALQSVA

In the case of O=C(N[C@@H](C1CC1)C(F)(F)F)c1cc(-c2cnn3cc(-c4ccc(F)cc4)cnc23)cs1, the fold change (FC) [1] is reported as 0.67, the fold change (FC) [2] is reported as 0 and the fold change (FC) [3] is reported as 0.

In the case of CNC(=O)c1ccccc1Oc1nc(Nc2cc(OC)c(OC)c(OC)c2)ncc1Br, the inhibition [4] is reported as 0%.

CC(C)[C@H](NC(=O)c1cc(-c2cnn3cc(-c4ccc(OCCN5CCCCC5)cc4)cnc23)cs1)C(F)(F)F showed an inhibition [5] of 35%.
